From ChEMBL document CHEMBL4028851, “Discovery of Potent Small-Molecule Inhibitors of Ubiquitin-Conjugating Enzyme UbcH5c from α-Santonin Derivatives” (J Med Chem, 2017)
Calls of active or inactive are those of the source. The calls are words filed in the database; no cut-off is given here.

How the values were obtained:
[1] = AUC (0 to infinity) in Sprague-Dawley rat at 5 mg/kg, po via gavage by LC-MS/MS analysis; assay type: ADME, organism-based; parameters: dose 5 mg/kg, time infinity, route oral; conditions: in vivo
Outline: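 Male Sprague-Dawley rats (about 200‒220 g), n = 6, fasted overnight; single oral gavage at 5 mg/kg as a suspension in 0.5% methylcellulose. Blood was drawn from the orbital artery into heparin tubes at 0.083–24 h. Plasma was analysed by LC/MS/MS (ESI, MRM). AUC(0-∞) came from noncompartmental analysis, reported as mean ± SD of six rats.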

[2] = Cmax in Sprague-Dawley rat at 5 mg/kg, po via gavage by LC-MS/MS analysis; assay type: ADME, organism-based; parameters: dose 5 mg/kg, route oral; conditions: in vivo
Outline: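 Male Sprague-Dawley rats (about 200‒220 g; n = 6) were fasted overnight and gavaged with 5 mg/kg as a suspension in 0.5% methylcellulose. Blood was taken from the orbital artery at 0.083–24 h into heparin tubes. Plasma was quantified by LC/MS/MS (ESI, MRM), with noncompartmental analysis. Bioavailability was referenced to a 1 mg/kg iv dose. Values are mean ± SD.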

[3] = Half life in rat liver microsomes at 5 uM in preincubated for 3 mins followed by NADPH addition measured up to 90 mins; assay type: ADME, microsome
Outline: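 Rat liver microsomes (0.5 mg/mL) were used in 100 mM potassium phosphate, pH 7.4, with compound at 5 µM final. After 3 min preincubation at 37 °C, an NADPH-generating system was added (4 mM MgCl2, 1 mM NADP+, 10 mM glucose 6-phosphate, 1 unit/mL G6PDH). Incubation continued for 0–90 min and was stopped with ice-cold acetonitrile.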

[4] = target: T1, Ubiquitin-conjugating enzyme E2 H (Homo sapiens) (UniProt P62256); assay: Inhibition of UbcH2 (unknown origin) at 2.5 to 10 uM preincubated for 15 mins followed by E1, Ub and ATP addition measured after 40 mins by Western blot analysis
T1 sequence (whole entry): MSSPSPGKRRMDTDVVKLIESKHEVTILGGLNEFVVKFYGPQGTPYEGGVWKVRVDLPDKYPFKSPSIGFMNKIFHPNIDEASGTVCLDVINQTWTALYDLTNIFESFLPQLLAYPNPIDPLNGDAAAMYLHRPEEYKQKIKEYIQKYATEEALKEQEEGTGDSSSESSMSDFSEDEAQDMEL

[5] = Binding affinity to IYHPNINSNGSICLDILR assessed as covalent adduct formation with Cys85 residues after 1 hr by LC/MS/MS analysis
in vitro = conditions: human, HEK-293T cells

- AUC(0-inf) [1]: 314 ng·h/mL
- Cmax [2]: 42.2 ng/mL
- half-life at 5 µM [3]: 2.11 h
- inhibition [4]: inactive
- Activity [5]: Active
Compound: C=C1C(=O)O[C@H]2c3c(C)c(OCc4ccccc4Br)cc(C)c3CC[C@@H]12
- cytotoxicity at 5 µM (in vitro): < 20%
